Assay results from different studies.
Lines come from different studies, so protocols differ. Converted amounts (≈) assume the structure as drawn.

For `CN(C)c1ccc(O)c2c1C[C@H]1C[C@H]3[C@H](N(C)C)C(O)=C(C(N)=O)C(=O)[C@@]3(O)C(O)=C1C2=O`, the MIC was 2 µg/mL (≈ 4.37 µM) (Enterobacter cloacae; microbial growth, broth dilution; ATCC13047).
`C[C@@H](Oc1cc(-c2cnn(C3CCNCC3)c2)cnc1N)c1c(Cl)ccc(F)c1Cl` has an inhibition of 77.5% (NCI-H3122; cell growth or viability, MTT; 1 µg/mL, 72 h).
`O=[N+]([O-])c1ccc(-c2nc3ccccc3n2Cc2ccccc2)cc1` gave an IC50 of 7.44 µM (human Rhabdomyosarcoma cell; cell growth or viability, MTT).
The MIC of `C/C=C(\C)c1cc(OC(=O)c2c(O)c(C)c(O)c(Cl)c2/C(C)=C/C)c(C)c(O)c1C(=O)O` is reported as 64 µg/mL (≈ 139 µM) (Enterococcus gallinarum; microbial growth, broth dilution; GALLINARUM).
The MIC of `CN(C)c1cc(CNCC(C)(C)C)c(O)c2c1C[C@H]1C[C@H]3[C@H](N(C)C)C(O)=C(C(N)=O)C(=O)[C@@]3(O)C(O)=C1C2=O` is reported as 4 µg/mL (≈ 7.19 µM) (Enterobacter cloacae; microbial growth, broth dilution; ATCC13047).
For `CC(C)Oc1c(NC(=O)c2ccc(NC(=O)[C@H](CC(N)=O)NC(=O)c3ccc(NC(=O)c4ccc(C#N)cn4)cc3)cc2)ccc(C(=O)Nc2ccc(C(=O)O)cc2)c1O`, the MIC was over 64 µg/mL (Serratia marcescens; microbial growth; DSM30121).
`Oc1ccccc1-c1nc2ccccc2[nH]1` gave an IC50 of 15.4 µM (human Rhabdomyosarcoma cell; cell growth or viability, MTT; 48 h).
With `C/C=C(\C)c1cc(O)c(C)c(OC(=O)c2c(C)cc(O)c(Cl)c2O)c1` the MIC was 8 µg/mL (≈ 22.1 µM) (Enterococcus gallinarum; microbial growth, broth dilution; GALLINARUM).
`O=[N+]([O-])c1cccc(-c2nc3ccccc3[nH]2)c1` has an IC50 of 50.3 µM (human Rhabdomyosarcoma cell; cell growth or viability, MTT; 48 h).
`CCCc1nc(N(C)C)c2c(c1O)C(=O)C1=C(O)[C@]3(O)C(=O)C(C(N)=O)=C(O)[C@@H](N(C)C)[C@@H]3C[C@@H]1C2.Cl.Cl` has an MIC of over 32 µg/mL (Enterobacter cloacae; microbial growth, broth dilution; ATCC13047).
`Cc1cc(Nc2ncc(Cl)c(Nc3ccccc3S(=O)(=O)C(C)C)n2)c(OC(C)C)cc1C1CCNCC1` gave an inhibition of 90.7% (NCI-H3122; cell growth or viability, MTT; 2 µg/mL, 72 h).
`CCOc1ccc(-c2nc3ccccc3[nH]2)cc1` has an IC50 of 25.1 µM (human Rhabdomyosarcoma cell; cell growth or viability, MTT; 48 h).
